We go through two molecules from ChEMBL document CHEMBL3867440, “Hernandezine, a Bisbenzylisoquinoline Alkaloid with Selective Inhibitory Activity against Multidrug-Resistance-Linked ATP-Binding Cassette Drug Transporter ABCB1” (J Nat Prod, 2016).

One data set has as its system HEK293. As to the kind of experiment: Inhibition of human wild-type ABCG2 transfected in HEK293 cells assessed as potentiation of mitoxantrone-induced cytotoxicity by measuring mitoxantrone resistance ratio at 3000 nM after 72 hrs by CCK8 assay relative to parental HEK293 cells.
In data set [1] the target is T1, ATP-dependent translocase ABCB1 (Homo sapiens, UniProt P08183). As to the kind of experiment: Inhibition of ABCB1 in human NCI-ADR-RES cells assessed as potentiation of vincristine-induced cytotoxicity by measuring vincristine resistance ratio at 1000 nM after 72 hrs by MTT assay relative to parental OVCAR8 cells (reference value: 435). Particulars: ovcar-8, 72 h, 1 µM. Format: cell-based. The essentials: (§1)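 Cells were kept in drug-free DMEM with 10% FCS for 7 days before assay, then plated at 5000 cells/well for 24 h. Drug at various concentrations was added with a nontoxic fixed level of modulator for 72 h, and the read-out was MTT. IC50 came from fitted curves (≥3 experiments). RR = IC50 of the resistant line / IC50 of the parental line.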
T1 sequence (P08183 whole entry): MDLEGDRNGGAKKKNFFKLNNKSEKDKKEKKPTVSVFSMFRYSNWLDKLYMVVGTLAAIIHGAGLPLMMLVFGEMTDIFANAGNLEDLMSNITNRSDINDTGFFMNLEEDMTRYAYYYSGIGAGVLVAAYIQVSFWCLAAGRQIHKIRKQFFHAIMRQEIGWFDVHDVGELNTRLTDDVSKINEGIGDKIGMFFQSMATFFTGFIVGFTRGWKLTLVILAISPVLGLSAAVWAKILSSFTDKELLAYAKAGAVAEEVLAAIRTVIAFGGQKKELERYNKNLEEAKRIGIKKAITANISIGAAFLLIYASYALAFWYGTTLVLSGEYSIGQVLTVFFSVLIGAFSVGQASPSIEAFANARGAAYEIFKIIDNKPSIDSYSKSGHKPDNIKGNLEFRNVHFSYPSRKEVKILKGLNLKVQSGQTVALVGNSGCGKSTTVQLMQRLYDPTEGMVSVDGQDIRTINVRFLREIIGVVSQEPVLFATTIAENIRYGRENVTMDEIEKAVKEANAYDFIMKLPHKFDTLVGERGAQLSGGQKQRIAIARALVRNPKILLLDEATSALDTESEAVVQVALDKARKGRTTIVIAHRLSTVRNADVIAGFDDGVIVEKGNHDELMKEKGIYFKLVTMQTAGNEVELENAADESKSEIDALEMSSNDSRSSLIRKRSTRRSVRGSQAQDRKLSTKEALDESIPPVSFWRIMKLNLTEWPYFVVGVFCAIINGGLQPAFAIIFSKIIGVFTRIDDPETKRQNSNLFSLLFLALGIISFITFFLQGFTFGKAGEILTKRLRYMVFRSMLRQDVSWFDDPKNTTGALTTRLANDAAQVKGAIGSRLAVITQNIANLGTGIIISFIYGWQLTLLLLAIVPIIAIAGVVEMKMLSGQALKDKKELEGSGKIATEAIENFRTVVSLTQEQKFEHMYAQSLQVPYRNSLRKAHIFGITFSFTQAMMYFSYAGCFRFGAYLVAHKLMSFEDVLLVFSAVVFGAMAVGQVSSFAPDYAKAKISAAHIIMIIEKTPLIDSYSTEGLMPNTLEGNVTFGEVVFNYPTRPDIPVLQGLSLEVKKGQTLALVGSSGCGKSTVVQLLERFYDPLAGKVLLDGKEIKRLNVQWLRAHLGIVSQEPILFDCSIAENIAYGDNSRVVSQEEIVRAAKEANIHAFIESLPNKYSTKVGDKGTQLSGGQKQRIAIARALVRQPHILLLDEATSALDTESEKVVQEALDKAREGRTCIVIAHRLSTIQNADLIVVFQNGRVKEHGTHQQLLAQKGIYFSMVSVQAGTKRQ

Data set [2] deals with KB 3-1. As to the kind of experiment: Potentiation of colchicine-induced apoptosis in human KB-3-1 cells assessed as necrotic cells at 1 uM after 48 hrs by Annexin V-FITC/propidium iodide staining based FACS analysis (reference value: 4.9%). Format: functional.
Data set [3] has as its target T1, ATP-dependent translocase ABCB1. As to the kind of experiment: Inhibition of ABCB1 in human KBV1 cells assessed as potentiation of vincristine-induced cytotoxicity by measuring vincristine resistance ratio at 1000 nM after 72 hrs by MTT assay relative to parental KB-3-1 cells (reference value: 356). Format: cell-based. The following applies: kbv1, 72 h, 1 µM. Put shortly:
as §1

Data set [4] has as its system KB 3-1. As to the kind of experiment: Induction of apoptosis in human KB-3-1 cells assessed as early apoptotic cells at 1 uM after 48 hrs by Annexin V-FITC/propidium iodide staining based FACS analysis (reference value: 5.1%). Format: functional.
The subject of data set [5] is KB 3-1. As to the kind of experiment: Induction of apoptosis in human KB-3-1 cells assessed as viable cells at 1 uM after 48 hrs by Annexin V-FITC/propidium iodide staining based FACS analysis (reference value: 88.4%). The following applies: KB 3-1, 48 h, read-out: Activity. Format: functional.
Data set [6] addresses T1, ATP-dependent translocase ABCB1. As to the kind of experiment: Inhibition of ABCB1 in human NCI-ADR-RES cells assessed as potentiation of doxorubicin-induced cytotoxicity by measuring doxorubicin resistance ratio at 1000 nM after 72 hrs by MTT assay relative to parental OVCAR8 cells (reference value: 46). Format: cell-based. Particulars: ovcar-8, 72 h, 1 µM. The essentials: as §1

The subject of data set [7] is KB 3-1. As to the kind of experiment: Induction of apoptosis in human KB-3-1 cells assessed as necrotic cells at 1 uM after 48 hrs by Annexin V-FITC/propidium iodide staining based FACS analysis (reference value: 0.7%). Format: functional.
Data set [8] relates to KB 3-1. As to the kind of experiment: Potentiation of colchicine-induced apoptosis in human KB-3-1 cells assessed as viable cells at 1 uM after 48 hrs by Annexin V-FITC/propidium iodide staining based FACS analysis (reference value: 38.9%). Format: functional. The following applies: KB 3-1, 48 h, read-out: Activity.
For data set [9], the system named is KB-V1. As to the kind of experiment: Induction of apoptosis in human KBV1 cells assessed as late apoptotic cells at 1 uM after 48 hrs by Annexin V-FITC/propidium iodide staining based FACS analysis (reference value: 7.6%). The format is functional.
Data set [10] concerns the target T1, ATP-dependent translocase ABCB1. As to the kind of experiment: Inhibition of ABCB1 in human KBV1 cells assessed as potentiation of doxorubicin-induced cytotoxicity by measuring doxorubicin resistance ratio at 1000 nM after 72 hrs by MTT assay relative to parental KB-3-1 cells (reference value: 34). Format: cell-based. Particulars: kbv1, 72 h, 1 µM. Put shortly: as §1

Data set [11] relates to KB 3-1. As to the kind of experiment: Potentiation of colchicine-induced apoptosis in human KB-3-1 cells assessed as late apoptotic cells at 1 uM after 48 hrs by Annexin V-FITC/propidium iodide staining based FACS analysis (reference value: 25.7%). Format: functional.
The subject of data set [12] is KB-V1. As to the kind of experiment: Induction of apoptosis in human KBV1 cells assessed as necrotic cells at 1 uM after 48 hrs by Annexin V-FITC/propidium iodide staining based FACS analysis (reference value: 1%). Format: functional.
Data set [13] deals with T1, ATP-dependent translocase ABCB1. As to the kind of experiment: Inhibition of ABCB1 in human KBV1 cells assessed as potentiation of colchicine-induced cytotoxicity by measuring colchicine resistance ratio at 1000 nM after 72 hrs by MTT assay relative to parental KB-3-1 cells (reference value: 55). Format: cell-based. Particulars: kbv1, 72 h, 1 µM. The essentials: as §1

For data set [14], the system named is KB 3-1. As to the kind of experiment: Potentiation of colchicine-induced apoptosis in human KB-3-1 cells assessed as early apoptotic cells at 1 uM after 48 hrs by Annexin V-FITC/propidium iodide staining based FACS analysis (reference value: 30.5%). The format is functional.
The test system of data set [15] is KB-V1. As to the kind of experiment: Induction of apoptosis in human KBV1 cells assessed as early apoptotic cells at 1 uM after 48 hrs by Annexin V-FITC/propidium iodide staining based FACS analysis (reference value: 5.3%). Format: functional.
Data set [16] relates to KB-V1. As to the kind of experiment: Induction of apoptosis in human KBV1 cells assessed as viable cells at 1 uM after 48 hrs by Annexin V-FITC/propidium iodide staining based FACS analysis (reference value: 86.1%). Format: functional. Particulars: KB-V1, 48 h, read-out: Activity.
For data set [17], the target named is T1, ATP-dependent translocase ABCB1. As to the kind of experiment: Inhibition of ABCB1 in human NCI-ADR-RES cells assessed as potentiation of colchicine-induced cytotoxicity by measuring colchicine resistance ratio at 1000 nM after 72 hrs by MTT assay relative to parental OVCAR8 cells (reference value: 59). Particulars: ovcar-8, 72 h, 1 µM. Format: cell-based. Put shortly:
as §1

The target is the same in data set [18]. As to the kind of experiment: Inhibition of human ABCB1 transfected in HEK293 cells assessed as potentiation of doxorubicin-induced cytotoxicity by measuring doxorubicin resistance ratio at 1000 nM after 72 hrs by CCK8 assay relative to parental HEK293 cells (reference value: 96). Particulars: hek293, 72 h, 1 µM. The format is cell-based.
Data set [19] concerns KB 3-1. As to the kind of experiment: Induction of apoptosis in human KB-3-1 cells assessed as late apoptotic cells at 1 uM after 48 hrs by Annexin V-FITC/propidium iodide staining based FACS analysis (reference value: 5.8%). The format is functional.

For the molecule `COc1ccc2c3c([nH]c2c1)[C@H](C=C(C)C)N1C(=O)[C@@H]2CCCN2C(=O)[C@@H]1C3`, in the data set with HEK293, the Ratio was 7.
Regarding `COc1cc2c(cc1OC)CN(CCc1ccc(NC(=O)c3cc(OC)c(OC)cc3NC(=O)c3cnc4ccccc4c3)cc1)CC2` [TARIQUIDAR], the Ratio in data set [1] is on record as 4; in [3], 1; in data set [6] it was 3; in [10], 1; in [13] it was 1; in [17], 1. Further, the Ratio in data set [18] was found to be 5. For the same molecule, the Activity in the data set on KB 3-1 [2] was determined as 5.6%; with KB 3-1 [4], 3.3%; in the data set with KB 3-1 [7], 0.2%; in the data set with KB-V1 [9], 5.2%; in the data set with KB 3-1 [11], 27%; in the data set with KB-V1 [12], 0.2%. The Activity with KB 3-1 [14] is reported as 30.2%; in the data set on KB-V1 [15] it was 3.5%; in the data set with KB 3-1 [19], 4.4%. The results for the viability at 1 µM in the data set on KB 3-1 [5], in the data set on KB 3-1 [8] and in the data set on KB-V1 [16] were 92.1%, 37.2% and 91.1%, respectively.
